Data reported in ChEMBL document CHEMBL1148725, “2,2,2-Trichloro-N-({2-[2-(dimethylamino)ethyl]-1,3-dioxo-2,3-dihydro-1H-benzo[de]isoquinolin- 5-yl}carbamoyl)acetamide (UNBS3157), a novel nonhematotoxic naphthalimide derivative with potent antitumor activity” (J Med Chem, 2007).

Legend:
[1] = system: Mus musculus; test: Hematotoxicity in B6D2F1 mouse assessed as RBC count at 10 mg/kg, iv; format: organism-based; set-up: dose 10 mg/kg; conditions: in vivo
[2] = system: Mus musculus; test: Hematotoxicity in B6D2F1 mouse assessed as WBC count at 20 mg/kg, po; format: organism-based; set-up: dose 20 mg/kg, route oral; conditions: in vivo
[3] = system: Mus musculus; test: Toxicity in B6D2F1 mouse at 120 mg/kg, ip; format: organism-based; set-up: dose 120 mg/kg, route intraperitoneal; conditions: in vivo
Procedure, shortened: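 Healthy female B6D2F1 mice, 10 per group, dosed i.p. in DMSO/saline (5:95 v/v) three times weekly for five weeks at two levels set relative to MTD; sacrificed 3 days after final dose; platelet, RBC and WBC counted by Coulter counter.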

[4] = system: Mus musculus; test: Hematotoxicity in B6D2F1 mouse assessed as WBC count at 40 mg/kg, po; format: organism-based; set-up: dose 40 mg/kg, route oral; conditions: in vivo
[5] = system: Mus musculus; test: Hematotoxicity in B6D2F1 mouse assessed as WBC count at 10 mg/kg, iv; format: organism-based; set-up: dose 10 mg/kg, route intravenous; conditions: in vivo
[6] = system: L1210; test: Antitumor activity in L1210 cells xenografted B6D2F1 mouse at 120 mg/kg, ip relative to control; format: functional; conditions: route intraperitoneal
Procedure, shortened: (§1)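 Mice grafted with L1210 leukaemia cells on day 0, then dosed i.p. four times weekly on days 1-4 and 8-11. Five mice per group. Outcome is %T/C, the median survival of treated over control. Kruskal-Wallis test followed by Dunn comparisons against control.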

[7] = system: Mus musculus; test: Hematotoxicity in B6D2F1 mouse assessed as RBC count at 20 mg/kg, po; format: organism-based; set-up: dose 20 mg/kg, route oral; conditions: in vivo
[8] = system: L1210; test: Antitumor activity in L1210 cells xenografted B6D2F1 mouse at 40 mg/kg, ip relative to control; format: functional; conditions: route intraperitoneal; procedure, shortened: as §1
[9] = system: Mus musculus; test: Hematotoxicity in B6D2F1 mouse assessed as RBC count at 40 mg/kg, po; format: organism-based; set-up: dose 40 mg/kg, route oral; conditions: in vivo
[10] = Antiproliferative activity against Hs683 cells after 72 hrs by MTT assay; format: functional, cell-based, Homo sapiens, Hs 683; conditions: hs 683
Procedure, shortened: (§2)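 Cells cultured with each compound for three days; growth then read by the MTT colorimetric assay and reported as IC50 (µM).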

[11] = Antiproliferative activity against U373MG cells after 72 hrs by MTT assay; format: functional, cell-based, Homo sapiens, U-373MG ATCC; conditions: u-373mg atcc; procedure, shortened: as §2
[12] = system: Mus musculus; test: Hematotoxicity in B6D2F1 mouse assessed as platelet count at 10 mg/kg, po; format: organism-based; set-up: dose 10 mg/kg, route oral; conditions: in vivo
[13] = system: HCT-15; test: Antiproliferative activity against HCT15 cells after 72 hrs by MTT assay; format: functional, cell-based, Homo sapiens; conditions: hct-15; procedure, shortened: as §2
[14] = system: L1210; test: Antitumor activity in L1210 cells xenografted B6D2F1 mouse at 80 mg/kg, ip relative to control; format: functional; conditions: route intraperitoneal; procedure, shortened: as §1
[15] = system: Mus musculus; test: Hematotoxicity in ip dosed B6D2F1 mouse assessed as decrease in RBC count; format: organism-based; conditions: in vivo
Procedure, shortened: (§3)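 Healthy female B6D2F1 mice, 10 per group, dosed i.p. three times weekly for five weeks at two dose levels set relative to MTD. Vehicle DMSO/saline 5:95 v/v. Killed 3 days after the last dose; blood platelet, RBC and WBC counts taken with a Coulter counter.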

[16] = system: Mus musculus; test: Hematotoxicity in B6D2F1 mouse assessed as WBC count at 5 mg/kg, iv; format: organism-based; set-up: dose 5 mg/kg, route intravenous; conditions: in vivo
[17] = Toxicity in ip dosed B6D2F1 mouse; format: organism-based; conditions: in vivo
Procedure, shortened: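 Acute MTD was set by a single i.p. dose to groups of three healthy female B6D2F1 mice, at 2.5, 5, 10, 20, 40, 80 and 160 mg/kg. The MTD is the dose just below the lowest dose that killed at least one mouse.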

[18] = system: Mus musculus; test: Hematotoxicity in B6D2F1 mouse assessed as RBC count at 5 mg/kg, iv; format: organism-based; set-up: dose 5 mg/kg, route intravenous; conditions: in vivo
[19] = system: Mus musculus; test: Hematotoxicity in B6D2F1 mouse assessed as platelet count at 40 mg/kg, po; format: organism-based; set-up: dose 40 mg/kg, route oral; conditions: in vivo
[20] = system: Mus musculus; test: Hematotoxicity in B6D2F1 mouse assessed as WBC count at 10 mg/kg, po; format: organism-based; set-up: dose 10 mg/kg, route oral; conditions: in vivo
[21] = system: Mus musculus; test: Hematotoxicity in B6D2F1 mouse assessed as platelet count at 5 mg/kg, iv; format: organism-based; set-up: dose 5 mg/kg, route intravenous; conditions: in vivo
[22] = system: Mus musculus; test: Hematotoxicity in ip dosed B6D2F1 mouse assessed as decrease in platelet count; format: organism-based; conditions: in vivo; procedure, shortened: as §3
[23] = system: A549; test: Antiproliferative activity against A549 cells after 72 hrs by MTT assay; format: functional, cell-based, Homo sapiens; conditions: a549; procedure, shortened: as §2
[24] = system: Mus musculus; test: Hematotoxicity in B6D2F1 mouse assessed as platelet count at 10 mg/kg, iv; format: organism-based; set-up: dose 10 mg/kg, route intravenous; conditions: in vivo
[25] = system: Mus musculus; test: Hematotoxicity in B6D2F1 mouse assessed as platelet count at 20 mg/kg, po; format: organism-based; set-up: dose 20 mg/kg, route oral; conditions: in vivo
[26] = system: MCF7; test: Antiproliferative activity against MCF7 cells after 72 hrs by MTT assay; format: functional, cell-based, Homo sapiens; conditions: mcf7; procedure, shortened: as §2
[27] = system: Mus musculus; test: Hematotoxicity in B6D2F1 mouse assessed as RBC count at 10 mg/kg, po; format: organism-based; set-up: dose 10 mg/kg, route oral; conditions: in vivo
[28] = system: LoVo; test: Antiproliferative activity against LoVo cells after 72 hrs by MTT assay; format: functional, cell-based, Homo sapiens; conditions: lovo; procedure, shortened: as §2
[29] = system: L1210; test: Antitumor activity in L1210 cells xenografted B6D2F1 mouse at 10 mg/kg, ip relative to control; format: functional; conditions: route intraperitoneal; procedure, shortened: as §1
[30] = system: L1210; test: Antitumor activity in L1210 cells xenografted B6D2F1 mouse at 20 mg/kg, ip relative to control; format: functional; conditions: route intraperitoneal; procedure, shortened: as §1

With `CN(C)CCN1C(=O)c2cccc3cc(/N=C\c4cc(O)ccc4O)cc(c23)C1=O` the Activity [1] was 9.54 10^6 /uL, the Activity [2] was 2.17 10^3 /uL and the Activity [3] was “Toxic”. For the same compound, the Activity [4] was 4.07 10^3 /uL, the Activity [5] was 3.05 10^3 /uL and the Activity [6] was 42%. The Activity [7] was 9.92 10^6 /uL, the Activity [8] was 232% and the Activity [9] was 7.87 10^6 /uL. For the same compound, the IC50 [10] was over 10 µM, the IC50 [11] was 7.8 µM and the Activity [12] was 909 10^3 /uL. The IC50 [13] was over 10 µM, the Activity [14] was over 300% and the Activity [15] was “Toxic”. The Activity [16] was 3.09 10^3 /uL, the MTD [17] was over 160 mg/kg and the Activity [18] was 9.48 10^6 /uL. The Activity [19] was 1033 10^3 /uL, the Activity [20] was 2.36 10^3 /uL and the Activity [21] was 498 10^3 /uL. For the same compound, the Activity [22] was “Toxic”, the IC50 [23] was 9.1 µM and the Activity [24] was 443 10^3 /uL. The Activity [25] was 1007 10^3 /uL, the IC50 [26] was over 10 µM and the Activity [27] was 10.22 10^6 /uL. It also gave an IC50 [28] of 8.4 µM, an Activity [29] of 151% and an Activity [30] of 148%.
